Measured values from different studies.
Compare with care: the assays were run in different laboratories.
Organism: Bacillus subtilis
Read-out: microbial growth

SMILES	test	test system	setting	MIC
CCCCCCCCCCCC(=O)OC[C@H]1O[C@@H](n2cc(C)c(=O)[nH]c2=O)C[C@@H]1OC(=O)c1ccc(C(C)(C)C)cc1	broth dilution	–	–	1 µg/mL
CCCCCCCCCC(=O)N[C@@H](Cc1c[nH]c2ccccc12)C(=O)N[C@H](CC(N)=O)C(=O)N[C@@H](CC(=O)O)C(=O)N[C@@H]1C(=O)NCC(=O)N[C@@H](CCCN)C(=O)N[C@@H](CC(=O)O)C(=O)N[C@H](C)C(=O)N[C@@H](CC(=O)O)C(=O)NCC(=O)N[C@H](CO)C(=O)N[C@@H]([C@H](C)CC(=O)O)C(=O)N[C@@H](CC(=O)c2ccccc2N)C(=O)O[C@@H]1C	broth dilution	168	–	0.25 µg/mL
CCCCCCCCCCCCCCCC(=O)NP(=O)(O)O	–	ATCC23857	–	> 200 µg/mL
Oc1cc(Cl)ccc1Oc1ccc(Cl)cc1Cl	–	–	–	1.8 µg/mL
CCCCCCCC(=O)CP(=O)(O)O	–	ATCC23857	–	> 200 µg/mL
Cc1c(NN=C(C#N)C2=NC(=O)CS2)c(=O)n(-c2ccccc2)n1C	broth dilution	–	–	0.98 µg/mL
CC1C(=NOCc2cn(-c3ccccc3)nn2)CC(c2ccccc2)OC1c1ccccc1 (stereo not shown)	broth dilution	MTCC121	24 h	50 µg/mL
CCCCCCCCCCCC(=O)C(F)(F)P(=O)(O)O	–	ATCC23857	–	> 200 µg/mL
CCC1C(=NOCc2cn(-c3ccccc3)nn2)CC(c2ccccc2)OC1c1ccccc1 (stereo not shown)	broth dilution	MTCC121	24 h	25 µg/mL
CO[C@@H]1[C@@H](OC(N)=O)[C@@H](O)[C@H](Oc2ccc3c(O)c(NC(=O)c4ccc(O)c(CC=C(C)C)c4)c(=O)oc3c2C)OC1(C)C	broth dilution	ATCC6633	–	< 6.25 µM
